# Measured values as given in ChEMBL document CHEMBL5712913, “Discovery of novel ATAD2 bromodomain inhibitors that trigger apoptosis and autophagy in breast cells by structure-based virtual screening” (J Enzyme Inhib Med Chem, 2020).
# The source made the active and inactive calls. The calls are words filed in the database; no cut-off is given here.
# How the values were obtained:
# [1] = biological target: T1, ATPase family AAA domain-containing protein 2 (Homo sapiens, UniProt Q6PL18); experiment: Inhibitory activity against ATAD2 (unknown origin) at bromodomain incubated for 180 min by Tr-FRET assay
# T1 sequence (Q6PL18 whole entry): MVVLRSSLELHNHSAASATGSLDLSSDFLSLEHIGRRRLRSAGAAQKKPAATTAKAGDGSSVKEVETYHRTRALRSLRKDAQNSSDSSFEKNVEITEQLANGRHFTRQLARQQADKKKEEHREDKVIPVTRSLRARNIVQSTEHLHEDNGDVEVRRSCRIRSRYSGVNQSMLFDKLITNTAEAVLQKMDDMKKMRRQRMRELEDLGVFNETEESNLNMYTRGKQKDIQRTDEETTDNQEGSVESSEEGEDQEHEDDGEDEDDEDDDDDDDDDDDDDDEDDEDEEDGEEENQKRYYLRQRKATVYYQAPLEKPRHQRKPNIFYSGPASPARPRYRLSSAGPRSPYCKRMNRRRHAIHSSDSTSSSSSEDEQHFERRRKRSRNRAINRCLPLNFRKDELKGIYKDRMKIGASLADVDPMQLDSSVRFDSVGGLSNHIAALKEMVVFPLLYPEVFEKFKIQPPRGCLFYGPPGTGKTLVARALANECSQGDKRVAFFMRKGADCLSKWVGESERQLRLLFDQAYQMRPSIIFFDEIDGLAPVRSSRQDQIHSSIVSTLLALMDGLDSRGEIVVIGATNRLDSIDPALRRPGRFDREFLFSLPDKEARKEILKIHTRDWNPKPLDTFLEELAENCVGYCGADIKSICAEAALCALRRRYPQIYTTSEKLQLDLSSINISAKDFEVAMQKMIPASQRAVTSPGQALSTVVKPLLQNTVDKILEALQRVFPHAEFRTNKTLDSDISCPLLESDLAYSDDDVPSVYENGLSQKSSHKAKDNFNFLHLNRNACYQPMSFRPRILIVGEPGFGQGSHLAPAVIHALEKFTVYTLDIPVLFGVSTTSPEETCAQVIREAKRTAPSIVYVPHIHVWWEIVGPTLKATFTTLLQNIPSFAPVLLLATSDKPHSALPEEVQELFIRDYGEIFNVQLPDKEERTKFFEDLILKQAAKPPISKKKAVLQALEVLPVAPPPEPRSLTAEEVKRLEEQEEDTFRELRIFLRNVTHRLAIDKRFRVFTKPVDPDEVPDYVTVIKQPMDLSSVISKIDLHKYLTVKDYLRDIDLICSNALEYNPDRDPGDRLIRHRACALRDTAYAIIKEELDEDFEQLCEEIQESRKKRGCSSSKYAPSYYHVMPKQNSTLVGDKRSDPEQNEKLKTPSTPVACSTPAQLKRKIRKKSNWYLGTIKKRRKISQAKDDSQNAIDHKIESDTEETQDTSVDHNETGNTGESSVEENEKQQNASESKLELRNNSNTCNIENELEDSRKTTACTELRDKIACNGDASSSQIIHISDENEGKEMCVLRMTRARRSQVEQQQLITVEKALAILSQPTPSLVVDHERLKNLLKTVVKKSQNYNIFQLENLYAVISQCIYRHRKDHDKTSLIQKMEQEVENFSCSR
# Procedure, shortened: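 Recombinant ATAD2 bromodomain and BET ligand read by TR-FRET. Compounds diluted in DMSO, then 20-fold in 5% DMSO in reaction buffer; 2 µl added per 20 µl reaction. Incubated 180 min, then acceptor/donor fluorescence ratio read. Each concentration run in duplicate.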
# MDA-MB-231 [2] = experiment: Inhibition of ATAD2 in human MDA-MB-231 cells by measuring reduction in color intensity at 2.5 uM by immuno chemistry analysis; type: functional, cell-based
# Procedure, shortened: (§1)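 MDA-MB-231 cells treated at 2.5 µM. Anti-ATAD2 or anti-p-cMyc primary (1:200 in PBS/1% BSA) applied overnight at 4 °C, then fluorescent secondary antibody 1 h at room temperature. Nuclei counterstained with DAPI, green signal imaged.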
# MDA-MB-231 [3] = experiment: Inhibition of ATAD2 in human MDA-MB-231 cells assessed as downregulation of c-myc phosphorylation at 2.5 uM by immuno chemistry analysis; type: cell-based; procedure, shortened: as §1
# MDA-MB-231 [4] = experiment: Induction of apoptosis in human MDA-MB-231 cells assessed as reduction of Bcl-2 expression after 24 hrs by Western blot assay; type: functional, cell-based; conditions: dose 1.25-5 µM
# Procedure, shortened: (§2)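 MDA-MB-231 cells (DMEM, 10% FBS, 5% CO2) exposed to 1.25, 2.5 or 5 μM for 24 h. Adherent and floating cells lysed in Hepes 50 mM pH 7.4/1% Triton X-100 buffer with phosphatase and protease inhibitors. Equal protein run on 10–15% SDS-PAGE, transferred to PVDF, detected by HRP/ECL. Bands normalised to β-actin, compared with DMSO control by unpaired t-test.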
# MDA-MB-231 [5] = experiment: Induction of autophagy in human MDA-MB-231 cells assessed as downregulation of AKT expression at 1.25 to 5 uM for 24 hrs by Western blot assay; type: functional, cell-based; conditions: dose 1.25-5 µM
# MDA-MB-231 [6] = experiment: Induction of autophagy in human MDA-MB-231 cells assessed as increase of ULK1 expression after 24 hrs by Western blot assay; type: functional, cell-based; conditions: dose 1.25-5 µM
# MDA-MB-231 [7] = experiment: Induction of autophagy in human MDA-MB-231 cells assessed as downregulation of PI3K expression at 1.25 to 5 uM for 24 hrs by Western blot assay; type: functional, cell-based; conditions: dose 1.25-5 µM
# Procedure, shortened: (§3)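 MDA-MB-231 cells treated with 1.25, 2.5 or 5 µM for 24 h. Lysates made in Hepes pH 7.4/Triton X-100 buffer with protease and phosphatase inhibitors, then run on SDS-PAGE, blotted to PVDF and detected by HRP/ECL. p-PI3K and p-mTOR Ser2448 bands normalised to β-actin.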
# MDA-MB-231 [8] = experiment: Induction of autophagy in human MDA-MB-231 cells assessed as increase of p-ULK1 expression after 24 hrs by Western blot assay; type: functional, cell-based; conditions: dose 1.25-5 µM
# MDA-MB-231 [9] = experiment: Induction of apoptosis in human MDA-MB-231 cells assessed as reduction of cleavage of caspase 8 after 24 hrs by Western blot assay; type: functional, cell-based; conditions: dose 1.25-5 µM; procedure, shortened: as §2
# MDA-MB-231 [10] = experiment: Induction of apoptosis in human MDA-MB-231 cells assessed as necrotic cells at 2.5 microM after 24 hrs by Annexin-V/PI staining based flow cytometry (Rvb= 1.22%); type: functional
# MDA-MB-231 [11] = experiment: Induction of apoptosis in human MDA-MB-231 cells assessed as late apoptotic cells at 2.5 microM after 24 hrs by Annexin-V/PI staining based flow cytometry (Rvb= 2.46%); type: functional
# MDA-MB-231 [12] = experiment: Induction of apoptosis in human MDA-MB-231 cells assessed as necrotic cells at 5 microM after 24 hrs by Annexin-V/PI staining based flow cytometry (Rvb= 1.22%); type: functional
# MDA-MB-231 [13] = experiment: Inhibition of ATAD2 in human MDA-MB-231 cells by measuring c-myc protein level at 1.25 to 5 uM for 24 hrs by Western blot analysis; type: functional, cell-based; conditions: dose 1.25-5 µM
# Procedure, shortened: (§4)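 MDA-MB-231 cells treated with 1.25, 2.5 and 5.0 µM for 24 h. Lysates separated on 10–15% SDS-PAGE and blotted to PVDF. c-Myc and p-cMyc detected with HRP/ECL, with β-actin as loading control.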
# MDA-MB-231 [14] = experiment: Induction of autophagy in human MDA-MB-231 cells assessed as increase of LC3-II expression after 24 hrs by Western blot assay; type: functional, cell-based; conditions: dose 1.25-5 µM
# MDA-MB-231 [15] = experiment: Induction of autophagy in human MDA-MB-231 cells assessed as degradation of SQSTM1/p62 after 24 hrs by Western blot assay; type: functional, cell-based; conditions: dose 1.25-5 µM
# MDA-MB-231 [16] = experiment: Induction of apoptosis in human MDA-MB-231 cells assessed as necrotic cells at 1.25 microM after 24 hrs by Annexin-V/PI staining based flow cytometry (Rvb= 1.22%); type: functional
# MDA-MB-231 [17] = experiment: Induction of apoptosis in human MDA-MB-231 cells assessed as viable cells at 5 microM after 24 hrs by Annexin-V/PI staining based flow cytometry (Rvb= 93.17 %); type: functional; conditions: read-out: Activity
# MDA-MB-231 [18] = experiment: Induction of apoptosis in human MDA-MB-231 cells assessed as viable cells at 2.5 microM after 24 hrs by Annexin-V/PI staining based flow cytometry (Rvb= 93.17 %); type: functional; conditions: read-out: Activity
# MDA-MB-231 [19] = experiment: Induction of autophagy in human MDA-MB-231 cells assessed as increase of beclin 1 expression after 24 hrs by Western blot assay; type: functional, cell-based; conditions: dose 1.25-5 µM
# MDA-MB-231 [20] = experiment: Induction of apoptosis in human MDA-MB-231 cells assessed as late apoptotic cells at 1.25 microM after 24 hrs by Annexin-V/PI staining based flow cytometry (Rvb= 2.46%); type: functional
# MDA-MB-231 [21] = experiment: Inhibition of ATAD2 in human MDA-MB-231 cells by measuring c-myc phosphorylation at 1.25 to 5 uM for 24 hrs by Western blot analysis; type: functional, cell-based; conditions: dose 1.25-5 µM; procedure, shortened: as §4
# MDA-MB-231 [22] = experiment: Induction of autophagy in human MDA-MB-231 cells assessed as downregulation of mTOR expression at 1.25 to 5 uM for 24 hrs by Western blot assay; type: functional, cell-based; conditions: dose 1.25-5 µM; procedure, shortened: as §3
# MDA-MB-231 [23] = experiment: Induction of autophagy in human MDA-MB-231 cells assessed as downregulation of mTOR at ser2448 residue expression at 1.25 to 5 uM for 24 hrs by Western blot assay; type: functional, cell-based; conditions: dose 1.25-5 µM; procedure, shortened: as §3
# MDA-MB-231 [24] = experiment: Induction of apoptosis in human MDA-MB-231 cells assessed as reduction of cleavage of caspase 3 after 24 hrs by Western blot assay; type: functional, cell-based; conditions: dose 1.25-5 µM; procedure, shortened: as §2
# MDA-MB-231 [25] = experiment: Induction of apoptosis in human MDA-MB-231 cells assessed as early apoptotic cells at 1.25 microM after 24 hrs by Annexin-V/PI staining based flow cytometry (Rvb= 3.14 %); type: functional
# MDA-MB-231 [26] = experiment: Induction of apoptosis in human MDA-MB-231 cells assessed as early apoptotic cells at 5 microM after 24 hrs by Annexin-V/PI staining based flow cytometry (Rvb= 3.14 %); type: functional
# MDA-MB-231 [27] = experiment: Induction of autophagy in human MDA-MB-231 cells assessed as aggregation of LC3 puncta after 24 hrs by immunofluorescence analysis; type: functional, cell-based
# Procedure, shortened: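 MDA-MB-231 cells transfected with GFP/mRFP-LC3, then exposed to 2.5 µM for 24 h. LC3 puncta and autophagy ratio scored under a fluorescence microscope.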
# MDA-MB-231 [28] = experiment: Induction of apoptosis in human MDA-MB-231 cells assessed as increase of Bax expression after 24 hrs by Western blot assay; type: functional, cell-based; conditions: dose 1.25-5 µM; procedure, shortened: as §2
# MDA-MB-231 [29] = experiment: Induction of apoptosis in human MDA-MB-231 cells assessed as early apoptotic cells at 2.5 microM after 24 hrs by Annexin-V/PI staining based flow cytometry (Rvb= 3.14 %); type: functional
# MDA-MB-231 [30] = experiment: Induction of apoptosis in human MDA-MB-231 cells assessed as late apoptotic cells at 5 microM after 24 hrs by Annexin-V/PI staining based flow cytometry (Rvb= 2.46%); type: functional
smiles,measurement,setting,value
COc1cc(Cl)c(C(=O)N[C@H](CN[C@H]2CC[C@@H](N)CC2)Cc2ccc(C#N)cc2)cc1-c1ccc(CN[C@H](C)c2ccc(C)cc2)o1,IC50,[1],242 nM
CC1=C(C#N)c2nc(N)c(C#N)c(C)c2/C1=C\c1ccc(-c2cc(C(=O)O)ccc2Cl)o1,Activity,MDA-MB-231 [2],Active
same,inhibition,MDA-MB-231 [3],Active
same,Activity,MDA-MB-231 [4],Active
same,Activity,MDA-MB-231 [5],Active
same,Activity,MDA-MB-231 [6],Dose-Dependent Effect
same,Activity,MDA-MB-231 [7],Active
same,Activity,MDA-MB-231 [8],Dose-Dependent Effect
same,Activity,MDA-MB-231 [9],Active
same,Activity,MDA-MB-231 [10],3.67%
same,Activity,MDA-MB-231 [11],3.92%
same,Activity,MDA-MB-231 [12],5.98%
same,Activity,MDA-MB-231 [13],Active
same,Activity,MDA-MB-231 [14],Active
same,Activity,MDA-MB-231 [15],Active
same,Activity,MDA-MB-231 [16],1.55%
same,viability at 5 µM,MDA-MB-231 [17],60.1%
same,viability at 2.5 µM,MDA-MB-231 [18],84.7%
same,Activity,MDA-MB-231 [19],Active
same,Activity,MDA-MB-231 [20],2.89%
same,Activity,MDA-MB-231 [21],Active
same,Activity,MDA-MB-231 [22],Active
same,Activity,MDA-MB-231 [23],Active
same,Activity,MDA-MB-231 [24],Active
same,Activity,MDA-MB-231 [25],5.24%
same,Activity,MDA-MB-231 [26],23.86%
same,Activity,MDA-MB-231 [27],Active
same,Activity,MDA-MB-231 [28],Active
same,Activity,MDA-MB-231 [29],7.76%
same,Activity,MDA-MB-231 [30],10.01%
